This is a sample that favours compounds with a hit; in the whole collection about 2.1% have one here.
UCH37 inh – human UCH37 deubiquitinating enzyme inhibition | Q9Y5K5 | purified proteasome/UCH37, Ub-AMC cleavage fluorescence | inhibition, % (concentration not given with the values) | actives 0.33% (n = 330,000) | AID 588478;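 active = mean inhibition over replicate wells above about 20%, limit read from the data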;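 note: 0% = compound-free wells with enzyme and 100% = wells lacking proteasome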
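System: Proteasome-associated human UCH37 deubiquitinase; Input: 0.15 nM proteasome in added enzyme buffer; Also added: Ub-AMC substrate from 1 µM stock; Incubation: 30 min compound-proteasome preincubation then 25 min substrate reaction, room temperature; Detection: fluorescence, ex 355 nm, em 460 nm; Read-out: % inhibition of Ub-AMC cleavage fluorescence; Benchmarks: no-proteasome and no-compound wells.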
PfGluPho inh – PfG6PD (Plasmodium falciparum) enzyme inhibition; PfGluPho enzyme, NADPH resazurin-diaphorase fluorescence; inhibition, % at 20 µM; actives 0.78% (n = 350,000); AID 504690;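 active = inhibition reaching at least a set limit at 20 µM in the primary screen, cut at about 59% in these data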;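 note: 0% = DMSO wells with substrate and 100% = DMSO wells lacking glucose-6-phosphate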
HKDC1 inhibitor – blocks human hexokinase HKDC1 activity; Q2TB90; recombinant HKDC1, G6PDH/diaphorase resazurin coupled fluorescence; inhibition, % at 20 µM; actives 0.16% (n = 340,000); AID 493160;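 active = inhibition above about 35% when tested at 20 µM, limit read from the data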;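 note: plate controls were DMSO wells with enzyme for no effect and DMSO wells lacking enzyme for full effect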
Target sequence (Q2TB90 whole entry, looked up): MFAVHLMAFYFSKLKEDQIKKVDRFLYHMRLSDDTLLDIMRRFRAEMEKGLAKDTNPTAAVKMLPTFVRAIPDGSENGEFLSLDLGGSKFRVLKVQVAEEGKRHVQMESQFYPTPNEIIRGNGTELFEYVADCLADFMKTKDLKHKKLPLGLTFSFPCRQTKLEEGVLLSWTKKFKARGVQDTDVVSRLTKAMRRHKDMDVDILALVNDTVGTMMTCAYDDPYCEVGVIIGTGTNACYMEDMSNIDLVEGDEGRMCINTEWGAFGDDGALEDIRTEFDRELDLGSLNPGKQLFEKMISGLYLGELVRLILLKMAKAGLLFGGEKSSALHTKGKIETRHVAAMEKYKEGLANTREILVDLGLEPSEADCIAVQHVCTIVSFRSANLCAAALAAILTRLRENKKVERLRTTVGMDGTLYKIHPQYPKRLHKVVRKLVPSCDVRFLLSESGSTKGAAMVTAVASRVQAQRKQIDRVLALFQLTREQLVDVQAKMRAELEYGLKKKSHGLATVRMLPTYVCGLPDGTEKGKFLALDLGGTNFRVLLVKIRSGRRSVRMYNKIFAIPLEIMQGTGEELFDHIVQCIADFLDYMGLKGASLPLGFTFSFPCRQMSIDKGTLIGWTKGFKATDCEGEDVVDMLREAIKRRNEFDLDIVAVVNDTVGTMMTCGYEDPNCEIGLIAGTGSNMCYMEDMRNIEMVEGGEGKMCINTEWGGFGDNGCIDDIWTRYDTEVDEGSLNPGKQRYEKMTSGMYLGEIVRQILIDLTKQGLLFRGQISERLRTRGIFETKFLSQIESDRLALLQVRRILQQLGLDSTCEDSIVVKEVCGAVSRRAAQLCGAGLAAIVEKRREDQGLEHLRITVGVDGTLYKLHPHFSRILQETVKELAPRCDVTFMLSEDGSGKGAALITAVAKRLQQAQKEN
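Test system: recombinant HKDC1 (HK5) hexokinase enzyme, produced in-house; Amount: enzyme 5 µg/mL final; Buffer or medium: Tris pH 8.0 buffer with MgCl2, Tween-20, BSA, BME; Reagent: glucose and ATP substrates; Doses: 20 µM test compound, 1% DMSO; Incubation: 90 min reaction incubation at room temperature, dark; Detection: resorufin fluorescence at 613 nm.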
Beta2AR agonist – agonists of human beta-2 adrenergic receptor inducing internalization; P07550; response, % (concentration not given with the values); Am2.2-beta2AR cells, FAP receptor internalization, flow cytometry; AID 504454; actives 0.43% (n = 340,000);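 active = response above a set limit, near 3 SD of response in nonfluorescent compounds, cut at about 42% in these data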
H9c2 protect – protects H9c2 cardiomyocytes from peroxide injury; AID 588492; actives 0.63% (n = 360,000); H2O2 injury protection, ATPLite, 2 h; protection from H2O2 cell death, % at 20 µM;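 active = compounds giving at least 50% protection of heart cells from peroxide-induced death in the single-dose screen, raw or plate-pattern-corrected value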;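 note: 0% = DMSO wells with peroxide and 100% = DMSO wells without peroxide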
aDG glyco up – alpha-DG glycosylation activation; AID 624168; Pro5-aDG cells, alpha-DG glycosylation AlphaScreen (IIH6); 0% Pro5, 100% B10-LARGE cell signal; actives 0.22% (n = 360,000); activation, % at 10 µM;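 active = activation of at least 8% versus controls, or a plate z-score of at least 8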;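 note: Pro5 are CHO cells carrying HIG-tagged alpha-DG that lacks glycosylation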
Numbers without * were called inactive; nt = no result shown; ! = a repeat was not active.

SMILES	UCH37 inh	PfGluPho inh	HKDC1 inhibitor	Beta2AR agonist	H9c2 protect	aDG glyco up
O=C(OCc1c(F)cccc1Cl)c1cnccn1	0.1	-3.7	-0.4	3.9	-3.2	-0.1
CCOC(=O)C1=C(C)NC(C)=C(C(=O)OCC)C1C(=O)OCC(=O)NC(C)C	-31.3	1.0	4.4	8.8	57.1*!	-0.3
CC(=NO)C(=O)NCC1CCNCC1	4.2	nt	nt	nt	nt	nt
CC(=NNc1ncc(Cl)cc1Cl)c1ccc(C#N)cc1	-15.4	nt	nt	nt	nt	nt
COc1cccc(/C=N/NC(=O)CNC(=O)c2ccncc2)c1O	nt	-52.0	-12.4	11.2	59.9*	0.0
COc1cc(OC)c2cc(C(=O)N/N=C/c3ccccc3O)[nH]c2c1	nt	-31.4	-6.2	-4.9	56.9*	0.2
Cc1n[nH]c(C)c1CCC(=O)NN=Cc1c[nH]c2ccccc12	6.2	nt	nt	nt	nt	nt
Cc1cc(C)c2nc(NNC(=O)c3cc(-c4cccs4)nc4ccccc34)sc2c1	-4.2	-2.7	-35.2	11.8	56.2*	-0.1
COc1cccc(/C=N/NC(=O)CNC(=O)c2ccc3c(c2)OCCO3)c1O	nt	-6.0	-19.0	7.1	65.8*	0.3
COc1ccc(C(Nc2cc(C)ccn2)c2ccc3ccc(C)nc3c2O)cc1 (stereo not given)	1.0	-13.1	-16.7	4.1	62.0*	0.1
Cc1cc(C(=O)NN=Cc2cccc([N+](=O)[O-])c2)c(C)o1	2.2	nt	nt	nt	nt	nt
O=C(CCNC(=O)c1ccc([N+](=O)[O-])cc1)NN=Cc1ccc(F)cc1	-0.3	nt	nt	nt	nt	nt
CCNC(=S)N/N=C1\C(=O)c2cccc3cccc1c23	5.2	8.4	-2.7	8.5	16.6	0.3
CCN(CC)S(=O)(=O)c1ccc2oc(C(=O)NCC3COc4ccccc4O3)c(C)c2c1 (stereo not given)	-0.4	17.7	3.8	8.5	54.0*	0.3
Cc1nc(Nc2ccc(S(N)(=O)=O)cc2)sc1C(=O)Nc1ccccc1	21.4*	12.0	-5.2	-6.6	-5.0	0.4
Cc1cc(C)cc(NC(=O)CSc2ccc(-c3ccccn3)nn2)c1	3.6	-9.6	6.5	-2.6	67.4*	0.6
Cc1ccc2ccc(C(Nc3cccc(C(F)(F)F)c3)c3cccnc3)c(O)c2n1 (stereo not given)	3.1	9.8	-15.9	2.1	83.6*	0.0
CC1=CC(=O)C(C(C)C)=CC1=NC(=O)c1ccc(C)cc1	1.7	93.0*	8.8	21.1	-17.5	0.9
CCN(CC)c1nc(N)c2c(N)nc3c(c2c1C#N)CC(c1ccccc1)O3 (stereo not given)	-171.5	2.6	21.2	22.5	6.2	1.2
COc1cc(NC(=S)N2CCN(CCO)CC2)c(OC)cc1Cl	0.6	24.2	-11.9	5.4	0.6	0.2
Cc1ccc(OCC(=O)N/N=C/c2cccc3cccnc23)cc1	nt	1.8	-3.9	5.7	55.9*	0.3
O=C(NN=Cc1cccnc1)c1ccccc1NS(=O)(=O)c1cccs1	5.6	nt	nt	nt	nt	nt
COc1ccc(C=C2C(=O)OC(C)(C)OC2=O)cc1OC	nt	-13.0	-1.0	-7.7	-2.1	0.0
CCN(CC)c1ccc(C=NNC(=O)CCC(=O)NCc2ccccc2)c(O)c1	-22.1	nt	nt	nt	nt	nt
Cc1c(C(=O)NCC2COc3ccccc3O2)oc2ccc(S(=O)(=O)N3CCOCC3)cc12 (stereo not given)	2.4	22.7	4.8	16.8	60.0*	-0.5
SMILES	UCH37 inh	PfGluPho inh	HKDC1 inhibitor	Beta2AR agonist	H9c2 protect	aDG glyco up
O=C(O)c1ccc2c(c1)C(=O)/C(=C/c1ccccc1)C2=O	22.0*	23.1	-3.1	-1.1	1.2	0.0
COC(=O)c1cc2c(C)cc3ccc(C)cn3c-2c1C(=O)OC	3.2	-1.1	11.0	0.5	11.7	-0.1
CC(CC(=O)N(C(C)C)C(C)C)=NNC(=O)COc1ccc(Cl)cc1Cl	5.0	nt	nt	nt	nt	nt
CC(=NN(C)C)C1=C(O)c2ccccc2C1=O	8.1	nt	nt	nt	nt	nt
CCn1c(C)nc2cc(C(=O)NN=C(C)c3ccccc3O)ccc21	-2.5	nt	nt	nt	nt	nt
O=C(Nc1ccc(S(=O)(=O)NC2=NCCCCC2)cc1)c1ccc([N+](=O)[O-])s1	3.3	18.8	6.5	16.1	-16.3	8.4*
COc1ccc(OC)c(/C=N/NC(=O)c2cc3c(OC)c(OC)ccc3[nH]2)c1	nt	22.2	-3.3	7.5	90.1*	-0.1
COc1ccc(C=NN2CCN(C3c4ccccc4-c4ccccc43)CC2)cc1OC	6.9	nt	nt	nt	nt	nt
S=c1sc2c(Cl)ncnc2n1-c1ccccc1	8.1	5.4	8.5	103.5*	-7.9	0.3
Cc1ccc(C(=O)COC(=O)c2cnccn2)cc1	0.0	1.1	1.5	6.7	1.0	0.2
O=C(N/N=C/c1ccccc1O)c1cc[n+]([O-])cc1	nt	-48.9	-24.8	2.3	54.5*	-0.2
COc1cccc(NC(=O)c2cccc(NC(=O)c3ccco3)c2)c1	nt	0.7	nt	nt	-0.1	0.0
C/C(C=NNC(=O)c1cc(C)oc1C)=C\c1ccccc1	3.9	nt	nt	nt	nt	nt
COc1cc(-c2ccc3c(=O)c4ccccc4n(C)c3c2)cc(OC)c1OC	-10.3	21.3	6.3	7.5	88.5*	-0.2
Cc1ccc2cc(C#N)c(N3CCN(C(=O)c4cccs4)CC3)nc2c1	-43.8	-3.7	-4.8	32.6	57.7*	-0.1
CCCN1Cc2cccc(C(N)=O)c2C1=O	3.4	-1.6	-2.4	5.2	58.8*	0.2
COC(=O)Cn1cc(/C=N/NC(=O)COc2cccc3cccnc23)c2ccccc21	nt	-1.6	-5.9	47.6*	4.5	-0.2
Cc1ccc(-c2c(C(=O)NN=Cc3cccnc3)nnn2-c2nonc2N)cc1	1.6	nt	nt	nt	nt	nt
COc1cc(OC)c2cc(C(=O)NN=Cc3ccccc3O)[nH]c2c1	-12.0	nt	nt	nt	nt	nt
COc1cc(OC)c(-c2nn3c(-c4ccco4)nnc3s2)cc1OC	-167.2	39.3	5.3	3.9	73.9*	-0.4
Cc1cc(N2CCOCC2)c2c(N)c(Br)cc(C)c2n1	1.5	-2.2	-2.1	4.7	51.6*	0.1
Cc1ccc(NC(=O)COC(=O)CCc2nc3ccccc3c(=O)[nH]2)cc1Cl	2.4	5.8	-1.0	7.5	37.5	-0.2
O=C(COc1ccc(F)cc1)N/N=C/c1cccc2cccnc12	nt	-7.0	-9.1	1.2	53.6*	0.3
COc1ccc(C=Nn2c(-c3ccccc3)n[nH]c2=S)cc1	4.4	nt	nt	nt	nt	nt
CC1=NNC(=O)C1CCC(=O)NN=C/C=C/c1ccccc1 (stereo not given)	3.2	nt	nt	nt	nt	nt
COc1ccc(OC)c(N=C2C(=O)Nc3ccccc32)c1	0.9	15.9	-4.9	-2.8	-2.5	0.8
CC(=O)c1ccc(NC(=O)c2cccs2)cc1	1.5	4.3	-5.9	-12.5	-8.7	0.0
Cc1cccc(NC(=O)C23CCC(C)(C(=NO)C2)C3(C)C)c1 (stereo not given)	6.3	nt	nt	nt	nt	nt
N#CCC(=O)NN=Cc1cn(Cc2ccc3ccccc3c2)c2ccccc12	-5.1	nt	nt	nt	nt	nt

High-throughput results deposited in PubChem BioAssay by several laboratories.
